CSN inh – inhibitors of CSN-mediated cullin deneddylation, primary screen, biochemical, fluorescence polarization, uHTS; 0.38% of 360,000 active; Purified CSN, SCF-Nedd8-OG deneddylation; AID 651999, 2013; COP9 signalosome complex subunit 5 (Homo sapiens), Q92905; inhibition, % at 12.5 µM;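 active means pattern-corrected inhibition above about 35%, with an unprinted fluorescence ratio check between 0.5 and 1.5, limit read from the data, passing the limit was not always enough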;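 further: 0% = enzyme with substrate and 100% = substrate without enzyme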
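Material: human Csn5 produced in HEK293T cells; Input: enzyme 0.24 nM; Reagent: SCFSkp2-Nedd8OG substrate at 10 nM final; Dosing: 12.5 µM compound; Incubation: 90 min reaction at room temperature; Detection: fluorescence polarization of the substrate; Evaluation: % inhibition of substrate cleavage by Csn5; Control set: substrate-only high control, full reaction low control.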
TbMetRS inhib – T. brucei MetRS inhibitors, primary screen, biochemical, luminescence; purified T. brucei MetRS, ATP depletion, Kinase-Glo luminescence; 0.4% of 360,000 active; methionyl-tRNA synthetase (Trypanosoma brucei brucei); inhibition, % at 11.9 µM;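 active means inhibition above a per-plate cutoff of the control wells' mean inhibition plus 3 SD, cut at about 5.5% in these data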;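 further: 0% = DMSO wells median and 100% = median of wells with control inhibitor compound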
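Test system: purified T. brucei MetRS enzyme. Also added: ATP, methionine and E. coli bulk tRNA substrates. Compound: 11.9 µM single point. Schedule: 15 min enzyme-compound preincubation, 2 h reaction, 10 min detection, 25 °C. Signal: luciferase luminescence of residual ATP, Kinase-Glo. Evaluation: percent inhibition versus plate control medians. Controls: DMSO wells, low control.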
TPT1 inhibitor – Candida albicans TPT1 enzyme inhibitors, primary screen, biochemical, fluorescence polarization; tRNA 2'-phosphotransferase TPT1 (Candida albicans SC5314); recombinant caTPT1, FP RNA substrate dephosphorylation; inhibition, % at 5 µM; 0.81% of 300,000 active; AID 1962, 2009;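 active means inhibition above the mean of all tested compounds plus 3 SD, set per screening campaign, cut at about 24% in these data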;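 further: plate controls were DMSO alone for no effect and ferristatin control at 100 nM for full effect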
IDE inh – human IDE inhibitors in live cells, primary screen, fluorescence polarization, HEK cells, FAbetaB substrate; FAbetaB cleavage; inhibition, % at 5.59 µM; 0.41% of 320,000 active; AID 434962, 2010;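 active means percent inhibition above the average of all tested compounds plus 3 SD, set per screening campaign, cut at about 16% in these data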;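 further: IDE supplied by intact live HEK cells; FP after avidin binding of uncleaved biotin substrate so inhibition keeps polarization high; 0% = DMSO wells and 100% = 60 µM reference IDE inhibitor Ii1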
IDE cell activ – human IDE activators in live cells, primary screen, fluorescence polarization, HEK cells, FAbeta-B substrate; Insulin-degrading enzyme (Homo sapiens), P14735; FAbeta-B cleavage; 0% vehicle, 100% cell-free pure enzyme wells; activation, % at 5.96 µM; 0.073% of 340,000 active; AID 493087, 2011;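 active means activation above the mean of all tested compounds plus 3 SD, set per screening campaign, cut at about 17% in these data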
HNF4A DNA FP – change in binding of human HNF4A to DNA, primary screen, biochemical, fluorescence polarization, FITC-DNA; activity change, % at 10 µM; 0.3% of 360,000 active; 1 h; AID 1224865, 2016; Hepatocyte nuclear factor 4-alpha (Homo sapiens), P41235; in the data active means activity change above about 30%, passing the limit was not always enough
Target sequence (P41235 whole entry, looked up): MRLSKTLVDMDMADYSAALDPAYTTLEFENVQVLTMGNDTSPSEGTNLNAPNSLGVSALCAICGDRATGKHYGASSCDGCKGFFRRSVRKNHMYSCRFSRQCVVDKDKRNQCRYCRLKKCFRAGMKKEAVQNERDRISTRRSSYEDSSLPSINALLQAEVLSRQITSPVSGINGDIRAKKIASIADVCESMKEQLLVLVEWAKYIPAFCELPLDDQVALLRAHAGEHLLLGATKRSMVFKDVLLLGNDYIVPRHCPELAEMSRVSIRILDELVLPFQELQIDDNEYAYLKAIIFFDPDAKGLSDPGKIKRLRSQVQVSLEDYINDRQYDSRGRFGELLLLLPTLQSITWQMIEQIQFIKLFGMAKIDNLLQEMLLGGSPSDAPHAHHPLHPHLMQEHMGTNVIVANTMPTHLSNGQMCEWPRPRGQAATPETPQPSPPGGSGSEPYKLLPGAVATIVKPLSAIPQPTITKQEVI
TPT1 inh confirm – Candida albicans TPT1 inhibitors, confirmation, biochemical, fluorescence polarization, triplicate; shares compounds with TPT1 inhibitor; recombinant caTPT1, RNase T1 coupled; inhibition, % at 5 µM; 74% of 2,400 active; AID 2149, 2009;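 active means inhibition above the primary screen limit, the mean inhibition of all tested compounds plus 3 SD, cut at about 25% in these data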
RNase T1 inh – RNase T1 inhibitors, counter-screen for TPT1 inhibitor project, biochemical, fluorescence polarization. RNase T1 cleavage, 1536-well. AID 2153, 2009. shares compounds with TPT1 inhibitor. 83% of 2,400 active. inhibition, % at 5 µM;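 active means inhibition above the solvent-only control well mean plus 3 SD, limit set per screening run, cut at about 23% in these data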;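 further: plate controls were DMSO wells with enzyme for no effect and wells without RNase T1 for full effect; inhibitors block cleavage so intact labeled substrate keeps polarization high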
Target sequence (P00651 whole entry, looked up): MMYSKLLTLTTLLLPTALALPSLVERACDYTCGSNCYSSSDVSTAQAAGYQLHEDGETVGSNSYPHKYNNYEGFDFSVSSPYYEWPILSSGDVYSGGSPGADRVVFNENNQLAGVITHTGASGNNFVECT
* = called active by the depositor. The list is not random: actives were taken first. Their share in the collection is about 1.7%.

Results for COc1cc(/C=c2\sc3n(c2=O)CCCN=3)ccc1O ?
CSN inh: 12.5; TbMetRS inhib: -0.4; TPT1 inhibitor: 16.8; IDE inh: 7.3; IDE cell activ: -3.2; HNF4A DNA FP: 3.7

How did O=C(NCc1ccccc1)C(c1cccnc1)N(C(=O)c1csnn1)c1ccccc1 (stereo not given) do in these assays?
CSN inh: -1.3; TbMetRS inhib: 0.5; TPT1 inhibitor: -2.8; IDE inh: 1.9; IDE cell activ: 2.3; HNF4A DNA FP: -1.5

How did NS(=O)(=O)c1ccc(-c2ccc(/C=C3\NC(=S)NC3=O)o2)cc1 do in these assays?
CSN inh: -1.4; TbMetRS inhib: 0.6; TPT1 inhibitor: 45.5*; IDE inh: 11.4; IDE cell activ: -2.0; HNF4A DNA FP: 36.0*; TPT1 inh confirm: 70.0*; RNase T1 inh: 79.7*

How did O=C(CSc1nc2nn(-c3ccccc3)c(=O)c-2c2n1CCCCC2)c1ccc(O)c(O)c1 do in these assays?
CSN inh: 25.4; TbMetRS inhib: 0.1; IDE inh: 3.6; IDE cell activ: 6.3; HNF4A DNA FP: -27.1

Results for COc1cc2oc(=O)cc(CN(Cc3ccccc3)Cc3ccccc3)c2cc1Cl ?
CSN inh: -1.2; TbMetRS inhib: -1.3; HNF4A DNA FP: 2.1

How did Cc1ccc(NC(=O)COC(=O)C2CC(=O)N(Cc3ccccc3)C2)cc1S(=O)(=O)N(C)C (stereo not given) do in these assays?
CSN inh: -3.0; TbMetRS inhib: -0.1; TPT1 inhibitor: 2.3; IDE inh: 4.6; IDE cell activ: 8.4; HNF4A DNA FP: -1.6

How did Cc1nnc(Nc2ccc(O)cc2)[nH]c1=O do in these assays?
CSN inh: -6.5; TbMetRS inhib: 1.4; TPT1 inhibitor: -0.8; IDE inh: 2.1; IDE cell activ: -1.2; HNF4A DNA FP: -4.7

How did CCOC(=O)c1c(NC(=S)Nc2ccccc2)sc2c1CCN(CC)C2 do in these assays?
CSN inh: 30.8; TbMetRS inhib: 0.0; TPT1 inhibitor: 99.2*; IDE inh: 1.2; IDE cell activ: -5.6; HNF4A DNA FP: 43.6*; TPT1 inh confirm: 86.3*; RNase T1 inh: 94.9*

How did COc1cc([N+](=O)[O-])ccc1NC(=O)CN(C)C do in these assays?
CSN inh: 3.0; TbMetRS inhib: 0.4; TPT1 inhibitor: 26.3*; IDE inh: -4.9; IDE cell activ: 0.7; HNF4A DNA FP: -4.5; TPT1 inh confirm: 2.4; RNase T1 inh: 8.0

What do the screens show for `CS(=O)(=O)c1ccc(Cl)c(NC(=O)COC(=O)CCCN2C(=O)c3cccc4cccc(c34)C2=O)c1`?
CSN inh: -1.8; TbMetRS inhib: -0.4; TPT1 inhibitor: -3.5; IDE inh: 7.0; IDE cell activ: 3.8; HNF4A DNA FP: 0.0

How did COc1ccc(-n2c(O)c(/C=N/NS(=O)(=O)c3cc(C)ccc3C)c3ccccc3c2=O)cc1OC do in these assays?
CSN inh: 55.6; TbMetRS inhib: 0.7; TPT1 inhibitor: 109.2*; IDE inh: 9.2; IDE cell activ: -37.9; HNF4A DNA FP: 146.5; TPT1 inh confirm: 94.3*; RNase T1 inh: 97.6*

How did COC(=O)c1cc(NC(=O)c2ccccc2)c(=O)oc1C/C=N\OCc1ccc(Cl)cc1Cl do in these assays?
CSN inh: 15.9; TbMetRS inhib: -0.2; TPT1 inhibitor: 30.9*; IDE inh: 3.8; IDE cell activ: 2.6; HNF4A DNA FP: 23.5; TPT1 inh confirm: 27.9*; RNase T1 inh: 35.7*

What do the screens show for `CC(=O)c1cccc(NC(=O)CSc2nnc(C(C)N(C)C)n2-c2ccc(F)cc2)c1` (stereo not given)?
CSN inh: 1.4; TbMetRS inhib: 0.8; TPT1 inhibitor: -0.1; IDE inh: 0.4; IDE cell activ: 3.5; HNF4A DNA FP: 1.5

How did COc1ccc(CN2CCN(Cc3cc(=O)oc4cc(C)ccc34)CC2)c(OC)c1OC do in these assays?
CSN inh: -0.4; TbMetRS inhib: -0.9; TPT1 inhibitor: 26.5*; IDE inh: 0.9; IDE cell activ: -3.1; HNF4A DNA FP: 0.9; TPT1 inh confirm: 9.5; RNase T1 inh: 12.7

How did Nc1ccc(/C=C/C(=O)c2ccco2)cc1 do in these assays?
CSN inh: 17.1; TbMetRS inhib: -0.7; TPT1 inhibitor: 72.7*; IDE inh: 14.6; IDE cell activ: -11.1; HNF4A DNA FP: 13.3; TPT1 inh confirm: 80.8*; RNase T1 inh: 91.5*

How did O=C1NC(=S)N/C1=C\c1ccc(N2CCOCC2)cc1 do in these assays?
CSN inh: 7.1; TbMetRS inhib: -0.1; TPT1 inhibitor: 25.9*; IDE inh: 2.2; IDE cell activ: 2.7; HNF4A DNA FP: 15.9; TPT1 inh confirm: 26.1*; RNase T1 inh: 32.6*

Results for COc1ccccc1NS(=O)(=O)c1cccc(-n2c(O)c(C=Nc3ccccc3C(=O)O)c3ccccc3c2=O)c1 ?
CSN inh: 3.9; TbMetRS inhib: 0.1; TPT1 inhibitor: -1.0; IDE inh: -0.2; IDE cell activ: -0.8; HNF4A DNA FP: -8.1

What do the screens show for `Cc1[nH]nc2c1C(Cc1ccccc1)C(C#N)=C(N)O2` (stereo not given)?
CSN inh: 1.6; TbMetRS inhib: 0.5; TPT1 inhibitor: -3.7; IDE inh: 7.6; IDE cell activ: -0.1; HNF4A DNA FP: 0.7

How did CCOc1ccc(C2C([N+](=O)[O-])=C(C)N(C)C(=O)N2C)cc1OC (stereo not given) do in these assays?
CSN inh: -2.3; TbMetRS inhib: -0.5; TPT1 inhibitor: -3.7; IDE inh: -0.5; IDE cell activ: 9.0; HNF4A DNA FP: 5.6

What do the screens show for `O=C(Nc1ccc2c(c1)OCO2)[C@@H]1[C@@H]2C(=O)N(C3CCCCC3)C(=O)[C@@H]2C2c3ccccc3C=CN21` (stereo not given in full)?
TPT1 inhibitor: 61.6*; IDE inh: -5.5; TPT1 inh confirm: 52.2*; RNase T1 inh: 63.4*

How did COc1ccccc1NC(=O)CSc1nc(N)c(C#N)cc1C#N do in these assays?
CSN inh: 7.3; TbMetRS inhib: 0.4; TPT1 inhibitor: 32.2*; IDE inh: -5.5; HNF4A DNA FP: 19.9; TPT1 inh confirm: 38.7*; RNase T1 inh: 50.2*

How did CCN(CC)c1cccc(OCC(=O)N(C)CCC#N)c1 do in these assays?
CSN inh: 18.3; TbMetRS inhib: 0.0; TPT1 inhibitor: 43.1*; IDE inh: -1.8; IDE cell activ: 0.4; HNF4A DNA FP: 32.1; TPT1 inh confirm: 41.3*; RNase T1 inh: 51.0*

What do the screens show for `O=C(N/N=C/c1ccncc1)c1cccc(N/N=C/c2ccncc2)c1`?
CSN inh: -3.8; TbMetRS inhib: 3.1; TPT1 inhibitor: 5.6; IDE inh: 0.5; IDE cell activ: 0.9; HNF4A DNA FP: -0.7

What do the screens show for `Cc1c(Cl)cccc1NC(=O)Cn1cccc1`?
CSN inh: 3.8; TbMetRS inhib: -0.4; TPT1 inhibitor: 1.2; IDE inh: 2.8; IDE cell activ: 7.5; HNF4A DNA FP: 1.6

Compound activity deposited in PubChem BioAssay by several laboratories.
